Assay results as given in ChEMBL document CHEMBL2146464, “Structure-activity relationship study of nitrosopyrimidines acting as antifungal agents” (Bioorg Med Chem, 2012).
Values after ≈ are worked out from the molar mass of the structure shown. Active and inactive are the calls of the source. The calls are words filed in the database; no cut-off is given here.

Columns and labels:
[1] = tested on: Trichophyton rubrum; experiment: Antifungal activity against Trichophyton rubrum CCC 110 by NCCLS broth microdilution method; type: functional; settings: read-out: MIC100
Method in brief: (§1)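 MIC by broth microdilution per NCCLS M27-A3/M38-A2 in RPMI-1640 buffered to pH 7.0 with MOPS. Twofold dilutions from 250–0.98 µg/mL, final DMSO ≤1%. Inoculum 1–5 × 10³ CFU/mL. Incubated in a moist dark chamber, 30 °C for Aspergillus and 28–30 °C for dermatophytes. Read visually when control growth allowed. Endpoint is the lowest concentration giving total inhibition of visible growth (MIC100).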

[2] = tested on: Aspergillus fumigatus; experiment: Antifungal activity against Aspergillus fumigatus ATCC 26934 by NCCLS broth microdilution method; type: functional; settings: read-out: MIC100; method in brief: as §1
[3] = tested on: Trichophyton mentagrophytes; experiment: Antifungal activity against Trichophyton mentagrophytes ATCC 9972 by NCCLS broth microdilution method; type: functional; settings: read-out: MIC100; method in brief: as §1
[4] = tested on: Aspergillus flavus; experiment: Antifungal activity against Aspergillus flavus ATCC 9170 by NCCLS broth microdilution method; type: functional; settings: read-out: MIC100; method in brief: as §1
[5] = tested on: Nannizzia gypsea; experiment: Antifungal activity against Microsporum gypseum CCC 115 by NCCLS broth microdilution method; type: functional; settings: read-out: MIC100; method in brief: as §1
[6] = tested on: Candida albicans; experiment: Antifungal activity against Candida albicans ATCC 10231 after 24 hrs by microplate reader analysis; type: functional; settings: ATCC 10231, 24 h
Method in brief: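 96-well RPMI-1640 wells with compound at final 250–0.98 µg/mL (DMSO ≤1%). Inoculum 100 µL, 1–5 × 10³ CFU/mL, 200 µL final. Each well includes growth (DMSO, no compound) and sterility controls. % inhibition = 100 − (CTW−SCW)/(GCW−SCW) × 100, run in duplicate.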

[7] = tested on: Aspergillus niger; experiment: Antifungal activity against Aspergillus niger ATCC 9029 by NCCLS broth microdilution method; type: functional; settings: read-out: MIC100; method in brief: as §1
[8] = tested on: Cryptococcus neoformans; experiment: Antifungal activity against Cryptococcus neoformans ATCC 32264 after 48 hrs by microplate reader analysis; type: functional; settings: ATCC 32264, 48 h
Method in brief: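 Microplate growth-inhibition assay in RPMI-1640, compound at final 250–0.98 µg/mL (DMSO ≤1%). Inoculum 1–5 × 10³ CFU/mL. Sterility and DMSO growth controls included. Percent inhibition is computed from blank-corrected OD relative to the growth control, tested in duplicate.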

[9] = tested on: Cryptococcus neoformans; experiment: Antifungal activity against Cryptococcus neoformans ATCC 32264 after 48 hrs by NCCLS broth microdilution method; type: functional; settings: ATCC 32264, 48 h, read-out: MIC100
Method in brief: (§2)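 Yeast MIC by NCCLS M27-A3 broth microdilution in RPMI-1640 buffered to pH 7.0 with MOPS. Twofold dilutions of 250–0.98 µg/mL, final DMSO ≤1%. Inoculum 1–5 × 10³ CFU/mL. Incubated at 30 °C in a moist dark chamber. Read visually at 48 h. MIC100 is the lowest concentration with no visible growth versus drug-free control.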

[10] = tested on: Candida tropicalis; experiment: Antifungal activity against Candida tropicalis by microplate reader analysis; type: functional
[11] = tested on: Candida tropicalis; experiment: Antifungal activity against Candida tropicalis after 48 hrs by NCCLS broth microdilution method; type: functional; settings: read-out: MIC100; method in brief: as §2
[12] = tested on: Candida albicans; experiment: Antifungal activity against Candida albicans ATCC 10231 after 48 hrs by NCCLS broth microdilution method; type: functional; settings: ATCC 10231, 48 h, read-out: MIC100; method in brief: as §2
[13] = tested on: Trichophyton rubrum; experiment: Antifungal activity against Trichophyton rubrum CCC 110 at 0.98 to 250 ug/mL by NCCLS broth microdilution method; type: functional, organism-based; method in brief: as §1
[14] = tested on: Aspergillus flavus; experiment: Antifungal activity against Aspergillus flavus ATCC 9170 at 0.98 to 250 ug/mL by NCCLS broth microdilution method; type: functional, organism-based; method in brief: as §1
[15] = tested on: Candida albicans; experiment: Antifungal activity against Candida albicans ATCC 10231 at 0.98 to 250 ug/mL after 48 hrs by NCCLS broth microdilution method; type: functional, organism-based; method in brief: as §2
[16] = tested on: Aspergillus fumigatus; experiment: Antifungal activity against Aspergillus fumigatus ATCC 26934 at 0.98 to 250 ug/mL by NCCLS broth microdilution method; type: functional, organism-based; method in brief: as §1
[17] = tested on: Nannizzia gypsea; experiment: Antifungal activity against Microsporum gypseum CCC 115 at 0.98 to 250 ug/mL by NCCLS broth microdilution method; type: functional, organism-based; method in brief: as §1
[18] = tested on: Cryptococcus neoformans; experiment: Antifungal activity against Cryptococcus neoformans ATCC 32264 at 0.98 to 250 ug/mL after 48 hrs by NCCLS broth microdilution method; type: functional, organism-based; method in brief: as §2
[19] = tested on: Candida tropicalis; experiment: Antifungal activity against Candida tropicalis at 0.98 to 250 ug/mL after 48 hrs by NCCLS broth microdilution method; type: functional, organism-based; method in brief: as §2
[20] = tested on: Trichophyton mentagrophytes; experiment: Antifungal activity against Trichophyton mentagrophytes ATCC 9972 at 0.98 to 250 ug/mL by NCCLS broth microdilution method; type: functional, organism-based; method in brief: as §1
[21] = tested on: Aspergillus niger; experiment: Antifungal activity against Aspergillus niger ATCC 9029 at 0.98 to 250 ug/mL by NCCLS broth microdilution method; type: functional, organism-based; method in brief: as §1

Structure (SMILES)	Activity [13]	Activity [14]	Activity [15]	Activity [16]	Activity [17]	Activity [18]	Activity [19]	Activity [20]	Activity [21]	other results
C[C@@H]1[C@H](O)[C@@H](C)/C=C/C=C/C=C/C=C/C=C/C=C/C=C/[C@H](O[C@@H]2O[C@H](C)[C@@H](O)[C@H](N)[C@@H]2O)C[C@@H]2O[C@](O)(C[C@@H](O)C[C@@H](O)[C@H](O)CC[C@@H](O)C[C@@H](O)CC(=O)O[C@H]1C)C[C@H](O)[C@H]2C(=O)O [AMPHOTERICIN B]	–	–	–	–	–	–	–	–	–	MIC [1]: 0.06 µg/mL (≈ 0.0649 µM); MIC [2]: 0.49 µg/mL (≈ 0.53 µM); MIC [3]: 0.06 µg/mL (≈ 0.0649 µM); MIC [4]: 0.49 µg/mL (≈ 0.53 µM); MIC [5]: 0.12 µg/mL (≈ 0.13 µM); MIC50 [6]: 0.49 µg/mL (≈ 0.53 µM); MIC [7]: 0.49 µg/mL (≈ 0.53 µM); MIC50 [8]: 0.98 µg/mL (≈ 1.06 µM); MIC [9]: 0.25 µg/mL (≈ 0.271 µM); MIC50 [10]: 0.49 µg/mL (≈ 0.53 µM); MIC [11]: 0.98 µg/mL (≈ 1.06 µM); MIC [12]: 0.98 µg/mL (≈ 1.06 µM)
CN(C/C=C/C#CC(C)(C)C)Cc1cccc2ccccc12 [TERBINAFINE]	–	–	–	–	–	–	–	–	–	MIC [1]: 0.01 µg/mL (≈ 0.0343 µM); MIC [2]: 0.98 µg/mL (≈ 3.36 µM); MIC [3]: 0.03 µg/mL (≈ 0.103 µM); MIC [4]: 0.98 µg/mL (≈ 3.36 µM); MIC [5]: 0.04 µg/mL (≈ 0.137 µM); MIC [7]: 1.96 µg/mL (≈ 6.73 µM); MIC [9]: 0.49 µg/mL (≈ 1.68 µM); MIC [11]: 1.95 µg/mL (≈ 6.69 µM); MIC [12]: 0.98 µg/mL (≈ 3.36 µM)
COc1nc(N)nc(NCCOCCO)c1N=O	inactive	inactive	inactive	inactive	inactive	inactive	inactive	inactive	inactive	–
CCOC(=O)CCNc1nc(N)nc(OC)c1N=O	inactive	inactive	inactive	inactive	inactive	inactive	inactive	inactive	inactive	–
CCC(C)C(Nc1nc(N)[nH]c(=O)c1N=O)C(=O)O (stereo not given)	inactive	inactive	inactive	inactive	inactive	inactive	inactive	inactive	inactive	–
CCOC(=O)CNc1nc(N)nc(OC)c1N=O	inactive	inactive	inactive	inactive	inactive	inactive	inactive	inactive	inactive	–
COc1nc(N)nc(NC23CC4CC(CC(C4)C2)C3)c1N=O	inactive	inactive	inactive	inactive	inactive	inactive	inactive	inactive	inactive	–
CC(=O)N1CCN(c2ccc(OCC3COC(Cn4ccnc4)(c4ccc(Cl)cc4Cl)O3)cc2)CC1 (stereo not given) [KETOCONAZOLE]	–	–	–	–	–	–	–	–	–	MIC [1]: 0.03 µg/mL (≈ 0.0565 µM); MIC [2]: 0.49 µg/mL (≈ 0.922 µM); MIC [3]: 0.03 µg/mL (≈ 0.0565 µM); MIC [4]: 0.12 µg/mL (≈ 0.226 µM); MIC [5]: 0.06 µg/mL (≈ 0.113 µM); MIC [7]: 0.25 µg/mL (≈ 0.47 µM); MIC [9]: 0.25 µg/mL (≈ 0.47 µM); MIC [11]: 0.49 µg/mL (≈ 0.922 µM); MIC [12]: 0.98 µg/mL (≈ 1.84 µM)
COc1nc(N)c(N=O)c(=O)n1Cc1ccccc1	inactive	inactive	inactive	inactive	inactive	inactive	inactive	inactive	inactive	–
COc1nc(N)nc2c1NC(=O)[C@H](Cc1ccccc1)N2	inactive	inactive	inactive	inactive	inactive	inactive	inactive	inactive	inactive	–
Nc1nc2c(c(OCC3CCCCC3)n1)NC(=O)[C@H](Cc1ccccc1)N2	inactive	inactive	inactive	inactive	inactive	inactive	inactive	inactive	inactive	–
COc1nc(N)nc2c1nnn2C12CC3CC(CC(C3)C1)C2	inactive	inactive	inactive	inactive	inactive	inactive	inactive	inactive	inactive	–
CNc1nc(N)nc(NCc2ccccc2)c1N=O	inactive	inactive	inactive	inactive	inactive	inactive	inactive	inactive	inactive	–
